PMI act: phosphomannose isomerase (human) activation; AID 1214; hit rate 0.005% among 190,000; activation factor at 20 µM; purified human PMI, coupled resazurin fluorescence, 20 min; stronger effect = higher value; 1 = vehicle control, 0 substrate-free wells; P34949;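 active = activation factor of 2 or more at 20 µM, relative to plate controls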
TNAP act hiacc: activators of human TNAP at high phosphate acceptor concentration | P05186 | purified TNAP, CDP-star luminescence, 1 M DEA, 30 min; stronger effect = higher value; 0 = EDTA background, 1 = DMSO-only activity | 200,000 tested, under 10 active | activation factor at 20 µM | AID 1136;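 active = activation factor at least 2 at 20 µM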
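Control set: EDTA negative control, DMSO positive control / Assay system: human TNAP / Quantity: TNAP 1/800 final / Evaluation: TNAP activation factor scaled between EDTA and DMSO control wells / Measured by: luminescent substrate turnover signal / Compound dosing: one dose, 20 µM / Times: 30 min enzyme reaction at room temperature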
PMI act hi M6P: increases human PMI activity with near-saturating mannose 6-phosphate. AID 1216. coupled PMI enzyme assay, resazurin fluorescence, 20 min; stronger effect = higher value; 1 = untreated enzyme, 0 = substrate-free blank. activation factor at 20 µM. P34949. hit rate 0.34% among 190,000;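 active = activation factor of 2 or more at 20 µM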
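Test system: human phosphomannose isomerase with PGI, G6PDH, diaphorase coupling enzymes; amount: 15 ng/mL PMI; incubation: enzyme reaction with compound 20 min at room temperature; technique: resorufin fluorescence (Ex 544/Em 590 nm) from resazurin via diaphorase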
Rad51 HR inh: Rad51 (human) homologous recombination inhibition | Q06609 | hRad51 DNA strand exchange, fluorescence dequenching | inhibition, % at 10 µM | hit rate 0.085% among 200,000 | AID 1385;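 active = inhibition above 40% at the single screening dose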;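 note: 0% = DMSO control wells and 100% = blanks with heterologous ssDNA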
Target sequence (Q06609 whole entry, looked up): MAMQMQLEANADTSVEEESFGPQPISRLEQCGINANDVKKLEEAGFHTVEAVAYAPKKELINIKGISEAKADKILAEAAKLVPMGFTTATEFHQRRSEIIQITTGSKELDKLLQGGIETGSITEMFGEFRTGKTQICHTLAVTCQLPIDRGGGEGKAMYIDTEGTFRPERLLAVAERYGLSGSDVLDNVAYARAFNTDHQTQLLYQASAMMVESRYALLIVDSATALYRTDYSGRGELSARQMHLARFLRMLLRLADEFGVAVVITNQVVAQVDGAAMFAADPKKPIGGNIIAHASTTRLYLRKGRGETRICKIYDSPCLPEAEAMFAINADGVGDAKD
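Assay system: Human Rad51 nucleoprotein filaments preassembled on unlabelled ssDNA | Reagent: Donor/quencher-labelled 47-bp dsDNA substrate | Doses: One concentration, 10 µM final | Times: 37 °C 15-min filament assembly, 30-min compound preincubation, 15-min exchange | Technique: Fluorescein emission 520 nm, excitation 485 nm | Benchmarks: Plate control and blank wells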
TNAP inh hiacc: inhibitors of human TNAP at high phosphate acceptor concentration; purified TNAP, CDP-star luminescence, 1 M DEA; AID 1135; hit rate 0.03% among 200,000; P05186; inhibition, % at 20 µM;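 active = over 50% inhibition of tissue-nonspecific alkaline phosphatase at 20 µM in the single-dose screen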;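 note: plate controls were DMSO wells for no effect and EDTA-quenched wells as full inhibition for full effect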
TNAP inh no acc: inhibitors of human TNAP without phosphate acceptor | purified TNAP, CDP-star luminescence, 30 min | inhibition, % at 20 µM | AID 1012 | hit rate 0.26% among 200,000;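 active = tissue-nonspecific alkaline phosphatase inhibition above about 50% at 20 µM in the single-dose screen, limit read from the data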;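 note: 0% = DMSO negative control and 100% = EDTA positive control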
* = called active by the depositor; i = inactive; x = no result shown. Shown are actives, neighbours in structure and some others; about 0.6% of the full set was active somewhere.

SMILES	PMI act	TNAP act hiacc	PMI act hi M6P	Rad51 HR inh	TNAP inh hiacc	TNAP inh no acc
O=C(O)c1cc(Br)ccc1NN=C1CCCCC1	1.8	0.9	2.9*	-0.4	5.8	-9.5
O=c1/c(=C\c2cc([N+](=O)[O-])cc([N+](=O)[O-])c2O)sc2nc3ccccc3n12	1.7	0.9	2.4*	i	13.4	17.5
Cc1nc(C/C(=N\N)c2ccc(O)cc2O)cs1	1.6	0.9	2.3*	11.0	5.6	-4.3
CC(=O)c1ccc(N2C(=O)C3C(C2=O)C(C(=O)c2ccc(Cl)cc2)N2CCCC32)cc1 (stereo not drawn)	1.6	1	2*	-26.1	-4.2	-2.2
Cc1cccc(-c2cc3nc(C)cc(NCCCN(C)C)n3n2)c1	0.9	1	0.9	-1.7	-3.5	53.1*
COc1ccc(-n2c(O)c(/C=N/NS(=O)(=O)c3cccc([N+](=O)[O-])c3)c3ccccc3c2=O)cc1OC	1.5	1	2.1*	i	-0.1	-59.6
O=C1CC(c2ccc(O)c(O)c2)Oc2c1ccc(O)c2O (stereo not drawn)	x	x	x	32.0	x	x
C[C@@H]1O[C@@H](Oc2c(-c3cc(O)c(O)c(O)c3)oc3cc(O)cc(O)c3c2=O)[C@H](O)[C@H](O)[C@H]1O	0.3	0.9	0.5	18.7	11.6	51.5*
O=C1CCc2cc(S(=O)(=O)NC(C(=O)NCc3cccnc3)c3ccccc3)ccc2N1 (stereo not drawn)	0.9	1.1	0.9	-2.9	-5.9	-16.2
CCN(CC)N=Nc1[nH]nc2nc(C)cc(C)c12	1.4	1.1	2*	-5.7	-8.5	-8.7
c1ccc(-c2ccc(C3=Nn4c(nnc4-c4cc(-c5ccccc5)n[nH]4)SC3)cc2)cc1	1	1	1.1	-8.4	-3.8	-17.6
COc1cc(C(c2c(C)[nH][nH]c2=O)c2c(C)[nH][nH]c2=O)ccc1OS(=O)(=O)c1ccc(C)cc1	0.9	0.5	0.9	-6.3	50.8*	12.4
O=C(NCc1ccccc1Cl)C1CCN(S(=O)(=O)N2CCCCCC2)CC1	1.1	1.1	1	2.6	-7.0	-2.9
COCC1CCN(Cc2cn[nH]c2-c2ccc(OC)cc2F)C1 (stereo not drawn)	x	1	x	10.0	-2.7	73.9*
Cc1nnc(NC(=O)CSc2ccc([N+](=O)[O-])cn2)s1	1.2	1	1.1	x	-3.7	-9.6
O=C1CCCC/C1=N\Nc1ccc(OCc2ccccc2)cc1	1.7	1	2.5*	14.1	4.7	2.3
O=c1cc(CSc2nnc(Nc3ccccc3F)s2)nc2sccn12	1.1	1	1	x	0.5	52.3*
C/C(=N\NC(=O)c1ccc(Cl)cc1)c1ccc(Br)s1	1.1	1	1.1	4.2	-3.6	3.7
COc1ccc(Cc2nn3c(-c4ccccc4OC)nnc3s2)cc1	0.9	1.1	0.9	4.1	-6.9	59.3*
O=C(NNC1=NCCCCC1)Nc1cccc(Cl)c1	1.1	1	1.1	-7.2	-3.4	-0.2
N#CC1=C(N)Oc2n[nH]c(-c3ccc(F)cc3)c2C1c1cccnc1 (stereo not drawn)	1.1	1	1.1	x	-0.2	21.7
Cc1cc(C)c2cc(C(c3nnnn3CC3CCCO3)N3CCN4CCCC4C3)c(=O)[nH]c2c1 (stereo not drawn)	1	1	1	-3.8	-4.8	-13.1
CCC1CN(C)C2Cc3c([nH]c4ccccc34)C(=O)CC1C2C(=O)OC (stereo not drawn)	x	x	x	-2.0	x	x
Cc1cc(O)c(C(C)C)cc1NS(=O)(=O)c1ccccc1	1	1.1	1	-5.7	-10.2	-2.3
O=C1NN(c2ccc(Cl)cc2)C(=O)/C1=C\c1ccc(-c2cccc(C(=O)O)c2)o1	1.2	0.8	1.1	-2.4	19.6	13.1
SMILES	PMI act	TNAP act hiacc	PMI act hi M6P	Rad51 HR inh	TNAP inh hiacc	TNAP inh no acc
O=C(Nc1ccc(Cl)cc1)[C@@H]1[C@@H]2C(=O)N(c3cccc(F)c3)C(=O)[C@@H]2[C@H]2C=CC=NN21	x	x	x	-3.6	x	x
Cc1ccc(CNC(C)(C)CO)cc1	1	1	0.9	15.8	3.9	-2.3
CCOC(=O)c1ccc(N/N=C/c2cc(Br)cc([N+](=O)[O-])c2O)cc1	1.7	0.4	1.9	27.2	56.3*	47.5
CN(C(=O)COC(=O)c1ccc(Cl)nc1)C1CCS(=O)(=O)C1 (stereo not drawn)	1	1	0.7	-8.0	-2.5	2.8
CCCc1nnc(NC(=O)Nc2ccccc2OC)s1	0.9	1	1	-0.5	1.0	-4.9
CCOc1ccccc1-n1cnc2cc(C(=O)NCc3ccco3)ccc21	1	1	1	2.7	2.4	-5.7

Screening data from PubChem BioAssay.
